# Screening data: PubChem, several laboratories
# This is a sample that favours compounds with a hit; in the whole collection about 1.8% have one here.
# Hck-Nef inh = blocks Nef-activated human Hck kinase; Recombinant Hck-YEEI plus Nef, Z-Lyte FRET kinase assay; actives 0.68% (n = 220,000); P08631; inhibition, % at 20 µM;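 active means Hck-Nef kinase inhibition above about 50%, limit read from the data; inactive means inhibition below that limit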
# Target sequence (P08631 whole entry, looked up): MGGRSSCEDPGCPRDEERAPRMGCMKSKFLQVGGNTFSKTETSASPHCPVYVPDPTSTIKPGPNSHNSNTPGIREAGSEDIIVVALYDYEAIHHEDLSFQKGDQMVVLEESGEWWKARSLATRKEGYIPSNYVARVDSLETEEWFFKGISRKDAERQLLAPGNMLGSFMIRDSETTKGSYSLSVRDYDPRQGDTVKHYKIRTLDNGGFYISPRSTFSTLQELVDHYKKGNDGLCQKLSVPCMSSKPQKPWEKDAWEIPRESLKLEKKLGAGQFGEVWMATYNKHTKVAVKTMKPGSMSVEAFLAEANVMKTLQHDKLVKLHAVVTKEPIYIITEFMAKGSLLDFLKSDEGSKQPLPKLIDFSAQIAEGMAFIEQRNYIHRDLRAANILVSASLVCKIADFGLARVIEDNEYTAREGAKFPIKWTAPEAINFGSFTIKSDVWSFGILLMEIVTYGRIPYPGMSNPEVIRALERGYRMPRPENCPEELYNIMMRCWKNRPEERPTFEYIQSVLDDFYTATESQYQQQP
# RanGTP-Impb inh = disruptors of Ran-importin-beta complex formation – biochemical, FRET, CFP-Ran, YFP-importin-beta, homogeneous, primary screen | cell-free CFP-Ran/YFP-importin-beta FRET ratio | inhibition, % (no concentration beside the values) | actives 1.1% (n = 300,000) | AID 2216;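 active means more than half of the replicate wells show a fall in the fluorescence ratio signal beyond about 16%, limit read from the data, passing the limit was not always enough; inconclusive means exactly half of the replicate wells pass the set limit; inactive means fewer than half of replicates pass the limit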
# Runt-SMMHC FRET = Runt domain-CBFb-SMMHC interaction inhibition | actives 0.74% (n = 220,000) | Cerulean-Runt/Venus-CBFb-SMMHC FRET ratio 530/480, 1 h | AID 1434 | inhibition, % at 20 µM;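 active means mean inhibition across duplicate retests at 20 µM reaching about 50%, limit read from the data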;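 further: inhibitors lower the FRET ratio by blocking Runt binding to CBFb-SMMHC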
# Runt-CBFb FRET = Runt domain-CBFb interaction inhibition | Q01196+Q13951 | Cerulean-Runt/Venus-CBFb FRET ratio 530/480, 1 h | inhibition, % at 20 µM | actives 0.46% (n = 220,000);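 active means inhibition over about 50% at 20 µM in the single-dose screen, limit read from the data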
#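 test system = Cerulean-Runt domain fusion protein, energy donor | probe or stimulus = Venus-CBFb binding partner, 100 nM | incubation = two 1 h room-temperature incubations shielded from light | detection = fluorescence energy transfer, 422 nm excitation, 530/480 nm emission | measure = loss of energy transfer signal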
# Hck-Nef confirm = confirmation of Hck-Nef kinase inhibitors; shares compounds with Hck-Nef inh; actives 28% (n = 1,300); Recombinant Hck-YEEI:Nef, Z-Lyte FRET kinase assay; calls only at 10 µM; AID 463188;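 active means average inhibition of at least 50%, with Z-scores no higher than 3 in both the phospho-tyrosine peptide and fluorescence counterscreens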
# A number is an active result; i = inactive; ? = inconclusive; nt = no result given; + = active, no number.
SMILES,Hck-Nef inh,RanGTP-Impb inh,Runt-SMMHC FRET,Runt-CBFb FRET,Hck-Nef confirm
COC(=O)c1sc(NC(=O)/C=C/c2ccccc2Cl)nc1C,66,i,i,i,i
C=CCn1c(C)cc(C(=O)Cn2ncc(Cl)c(Cl)c2=O)c1C,52.6,i,i,i,i
CCc1ccc(/C=C(/C#N)C(N)=S)s1,i,i,i,i,nt
Cc1c(CC(=O)O)c(=O)oc2c(C)c(OCc3ccc(F)cc3Cl)ccc12,nt,i,nt,nt,nt
COc1ccc(-n2cc([N+](=O)[O-])c(=O)c3ccc(Cl)cc32)cc1,nt,i,nt,nt,nt
COc1ccc2c(CC(=O)N[C@@H](Cc3ccccc3)C(=O)O)cc(=O)oc2c1C,nt,i,nt,nt,nt
FC(F)(F)c1cccc(NC(=S)Nc2cccc(NC(=S)Nc3cccc(C(F)(F)F)c3)n2)c1,i,14.8,i,i,nt
COc1cc2c(C#N)c(N3CCCC3)nc(N)c2c(N)n1,63,i,i,i,+
N#CCn1cnc2c(oc3ccccc32)c1=O,nt,i,nt,nt,nt
Cc1nn(C)c(C(=O)NNC(=O)Nc2cccc(C(F)(F)F)c2)c1Cl,i,i,i,i,nt
CCOC(=O)C1(Cc2cccc(OC)c2)CCN(Cc2ccccc2)CC1,i,?,i,i,nt
O=C(O)Cc1ccc(-n2cccc2)cc1,i,i,i,i,nt
O=C(NCCc1c[nH]c2ccccc12)/C(=C\c1cccnc1)NC(=O)c1ccccc1F,i,i,i,i,nt
CCCC(=O)NC(=S)c1c(C)n(C)n(-c2ccccc2)c1=O,i,?,i,i,nt
CCOC(=O)c1c2n(c3ccc(O)cc13)CCCCC2,i,22,i,i,nt
O=c1cc(-c2ccccc2)nc2c(-c3ccccc3)c(C(F)(F)F)[nH]n12,56.7,i,i,i,i
Cc1ccc(S(=O)(=O)c2cc3c(=O)n4ccccc4nc3n(C3CCCCC3)c2=N)cc1,nt,48,nt,nt,nt
CC(=O)c1c(C)[nH]c(C(=O)CSc2nnc(-c3ccccc3)n2Cc2ccc3c(c2)OCO3)c1C,63.5,i,i,i,i
Cc1ccc(NC(=O)COc2ccc(/C=C3/SC(=Nc4ccccc4)N(Cc4cccnc4)C3=O)cc2)cc1,90.3,i,i,i,+
CCC(C)n1c(=N)c(C#N)cc2c(=O)n3ccccc3nc21 (stereo unspecified),i,177.4,95.4,92.5,nt
CC(=O)c1cccc(-c2ccc3c(=O)[nH]c(Nc4ccccc4)cc3c2)c1,nt,22,nt,nt,nt
CC1(C)CC(=O)C(C(=O)c2ccccc2)C(=O)C1,i,i,i,i,nt
CC/C=C/C(=O)N1CC2(CC(c3cccc(NC(=O)CC(c4ccccc4)c4ccccc4)c3)=NO2)C[C@@H]1C(N)=O (stereo partly specified),53,i,i,i,i
COc1cccc2[nH]c3c(N4CCCCC4)ncnc3c12,i,i,i,i,nt
Cc1ccc(-c2csc3ncnc(Nc4ccc(C(=O)O)cc4)c23)cc1,55,i,i,i,i
SMILES,Hck-Nef inh,RanGTP-Impb inh,Runt-SMMHC FRET,Runt-CBFb FRET,Hck-Nef confirm
Cc1ccc(C(C)NC(=O)c2cc3cc(Br)ccc3oc2=N)cc1 (stereo unspecified),nt,i,nt,nt,nt
CC[n+]1ccc(C)c2cc(SC(F)(F)F)ccc21,72.3,i,i,i,i
Cc1nn(C(=O)c2ccco2)c(C)c1Sc1ccccc1,i,i,i,53,nt
COc1ccc(OCC(=O)Nc2nc3ccc(NC(C)=O)cc3s2)cc1,51,i,i,i,i
CC1CCOC(c2coc3ccccc3c2=O)O1 (stereo unspecified),i,i,i,i,nt
CCCCn1c(=N)c(S(=O)(=O)c2ccc(Br)cc2)cc2c(=O)n3cccc(C)c3nc21,nt,i,nt,nt,nt
Cc1ccc(NC(=O)CSc2nc3ccccc3c(=O)n2CC2CCCO2)cc1 (stereo unspecified),nt,i,nt,nt,nt
Cc1cccn2c(=O)c3cc(C(=O)O)n(C)c3nc12,51.6,i,i,i,i
O=C(N/N=C/c1ccncc1)c1ccc(NC(=O)c2ccc(Cl)cc2)cc1,58,nt,i,i,i
O=C1CCCN1CCCNS(=O)(=O)c1ccc(F)c(F)c1,nt,i,nt,nt,nt
COc1ccccc1CN(Cc1nc2ccccc2c(=O)[nH]1)S(=O)(=O)c1ccc2ccccc2c1,109.6,i,i,i,i
CCN(CC)C(=O)Cn1cc(C(=O)C(=O)NCCc2c[nH]c3ccccc23)c2ccccc21,nt,i,nt,nt,nt
O=c1[nH]c(=S)[nH]c2nc(-c3ccccc3)cnc12,nt,i,nt,nt,nt
CC(=O)n1cc(Nc2ccc([N+](=O)[O-])cc2)c2ccccc21,107.6,i,i,i,i
